Test results as given in ChEMBL document CHEMBL2016456, “Antiangiogenic effect of chamigrane endoperoxides from a Thai mangrove-derived fungus” (J Nat Prod, 2011).
The source made the active and inactive calls. The calls are words filed in the database; no cut-off is given here.

Assays:
Aorta [1] = test: Antiangiogenic activity in Wistar rat aortic ring assessed as complete inhibition of microvessel sprouting at 25 uM after 7 days by phase-contrast microscopy; assay type: functional, tissue-based
Aorta [2] = test: Antiangiogenic activity in Wistar rat aortic ring assessed as complete inhibition of microvessel sprouting at 2.5 uM after 7 days by phase-contrast microscopy; assay type: functional, tissue-based
Aorta [3] = test: Antiangiogenic activity in Wistar rat aortic ring assessed as complete inhibition of microvessel sprouting at 2.5 uM after 7 days by phase-contrast microscopy relative to steperoxide A; assay type: functional
HUVEC [4] = test: Antiproliferative activity against HUVEC after 72 hrs by WST8 assay; assay type: functional, cell-based; settings: Homo sapiens
Procedure, shortened: (§1)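 HUVECs at 1.5 × 10^4 cells/mL plated and grown 24 h. Medium then replaced with HuMedia EG2 containing compound or DMSO for 72 h at 37 C, 5% CO2. Proliferation read by WST-8 absorbance at 450 nm.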

HUVEC [5] = test: Antiproliferative activity against HUVEC at 25 uM after 72 hrs by WST8 assay; assay type: functional; settings: Homo sapiens; procedure, shortened: as §1
HUVEC [6] = test: Antiangiogenic activity in HUVEC assessed as inhibition of VEGF-induced endothelial migration after 6 hrs using Diff-Quik staining by modified Boyden chamber based chemotactic migration assay; assay type: functional, cell-based; settings: Homo sapiens
Procedure, shortened: (§2)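 Modified Boyden chamber, 8 μm membrane coated with 0.1% gelatin. HUVECs (2.5 × 10^5 cells/mL) in Medium 199 with 0.1% BSA in upper chamber. Lower well held Medium 199, 0.1% BSA, VEGF 10 ng/mL, with or without compound. After 6 h at 37 C, migrated cells methanol-fixed, Diff-Quik stained, counted in three fields at 200×.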

HUVEC [7] = test: Antiangiogenic activity in HUVEC assessed as inhibition of tube formation at 2.5 to 10 uM after 12 hrs by light microscopy matrigel based assay; assay type: functional, cell-based; settings: Homo sapiens
Procedure, shortened: (§3)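 HUVECs (passages 3–7) at 1 × 10^5 cells/mL in HuMedia EG2 with compound or DMSO seeded onto solidified Matrigel. Incubated 12 h at 37 C, 5% CO2. Tube formation observed under inverted light microscope at 40× and photographed.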

HUVEC [8] = test: Antiangiogenic activity in HUVEC assessed as inhibition of tube formation at 25 uM after 12 hrs by light microscopy matrigel based assay; assay type: functional; settings: Homo sapiens; procedure, shortened: as §3
HUVEC [9] = test: Antiangiogenic activity in HUVEC assessed as complete inhibition of tube formation at 50 uM after 12 hrs by light microscopy matrigel based assay; assay type: functional, cell-based; settings: Homo sapiens; procedure, shortened: as §3
[10] = molecular target: T1, Mitogen-activated protein kinase; ERK1/ERK2 (Homo sapiens) (UniProt P27361+P28482); test: Inhibition of VEGF-stimulated ERK1/2 activation in HUVEC after 1 hr by Western blot analysis; assay type: protein assay
T1 sequence (P27361 whole entry, looked up): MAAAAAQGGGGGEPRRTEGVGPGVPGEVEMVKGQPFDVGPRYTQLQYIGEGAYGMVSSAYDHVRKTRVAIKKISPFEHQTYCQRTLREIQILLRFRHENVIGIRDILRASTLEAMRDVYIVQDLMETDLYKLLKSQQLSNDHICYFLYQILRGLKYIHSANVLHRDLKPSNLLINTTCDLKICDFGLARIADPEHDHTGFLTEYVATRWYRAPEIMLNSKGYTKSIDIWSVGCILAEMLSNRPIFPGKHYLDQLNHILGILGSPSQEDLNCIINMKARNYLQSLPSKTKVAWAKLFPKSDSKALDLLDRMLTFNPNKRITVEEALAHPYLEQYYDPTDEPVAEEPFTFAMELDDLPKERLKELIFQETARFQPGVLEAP
T1 sequence (P28482 whole entry, looked up): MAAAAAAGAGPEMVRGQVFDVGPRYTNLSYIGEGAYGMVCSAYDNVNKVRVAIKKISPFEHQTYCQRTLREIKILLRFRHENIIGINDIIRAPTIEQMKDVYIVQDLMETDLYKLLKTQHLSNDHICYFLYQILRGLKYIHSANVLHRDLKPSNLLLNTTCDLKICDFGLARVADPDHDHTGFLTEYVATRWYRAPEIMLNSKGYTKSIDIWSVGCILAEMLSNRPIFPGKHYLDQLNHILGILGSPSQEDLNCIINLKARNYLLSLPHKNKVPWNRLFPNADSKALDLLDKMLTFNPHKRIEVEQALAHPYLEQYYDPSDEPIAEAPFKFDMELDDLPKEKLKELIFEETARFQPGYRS
Procedure, shortened: (§4)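 Confluent HUVECs starved 16 h in RPMI 1640 with 5% FBS. Pretreated 60 min with compound (2.5–10 μM) or vehicle, then stimulated with VEGF 10 ng/mL for 10 min. Lysates (50 μg protein) run on SDS-PAGE under reducing conditions. Blots probed for phospho-Erk1/2 or phospho-Akt and total proteins; chemiluminescence detection.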

[11] = molecular target: T1, Mitogen-activated protein kinase; ERK1/ERK2 (Homo sapiens); test: Inhibition of VEGF-stimulated ERK1/2 phosphorylation in HUVEC at 2.5 to 10 uM by Western blot analysis; assay type: protein assay; settings: TDE = time-dependent effect; procedure, shortened: as §4
HUVEC [12] = test: Inhibition of VEGF-stimulated Akt phosphorylation in HUVEC at 2.5 to 10 uM after 1 hr by Western blot analysis; assay type: cell-based; settings: Homo sapiens; procedure, shortened: as §4
Mus musculus [13] = test: Antiangiogenic activity in C57BL/6 mouse assessed as inhibition of bFGF-induced neovascularization at 10 uM, sc after 7 days by matrigel plug assay relative to control; assay type: functional, organism-based
Procedure, shortened: (§5)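 C57BL/6 mice, male, three per group; 0.5 mL Matrigel with bFGF (10 ng/mL) plus compound (10 μM) or DMSO vehicle injected subcutaneously, allowed to form a plug. After 7 days, plugs excised, formaldehyde-fixed, paraffin-embedded, sectioned, H&E stained. Plug hemoglobin quantified by QuantiChrom kit against hemoglobin standard. Means ± SEM; ANOVA with Dunnett or Student's t test.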

Mus musculus [14] = test: Antiangiogenic activity in C57BL/6 mouse assessed as decrease in hemoglobin level at 10 uM, sc after 7 days using hematoxylin eosin staining by matrigel plug assay relative to control; assay type: functional, organism-based; procedure, shortened: as §5
HUVEC [15] = test: Antiangiogenic activity in HUVEC assessed as inhibition of VEGF-induced endothelial migration at > 5 uM after 6 hrs using Diff-Quik staining by modified Boyden chamber based chemotactic migration assay; assay type: functional, cell-based; settings: Homo sapiens; procedure, shortened: as §2

CC1(C)C=CC(=O)[C@@]2(C)OO[C@@H]3C[C@]12CCC3O (stereo partly drawn)
Activity (Aorta [1]): Active

CC1(C)CCC(=O)[C@@]2(C)OO[C@@H]3C[C@@]12CCC3(O)CO (stereo partly drawn)
Activity (Aorta [1]): inactive

CC1(C)CCC(=O)[C@@]2(C)OO[C@@H]3C[C@@]12CC[C@H]3O
Activity (Aorta [1]): inactive

CC1(C)C=CC(=O)[C@@]2(C)OO[C@@H]3C[C@]12CCC3(O)CO (stereo partly drawn) [MERULIN C]
Activity (Aorta [2]): Active
fold change (FC) (Aorta [3]): 10
Activity (HUVEC [4]): Dose-dependent effect
IC50 (HUVEC [4]): 0.9 µM
inhibition at 25 µM (HUVEC [5]): 90%
Activity (HUVEC [6]): Dose-dependent effect
inhibition (HUVEC [7]): inactive
inhibition at 25 µM (HUVEC [8]): 50%
inhibition (HUVEC [9]): Active
inhibition [10]: Dose-dependent effect
inhibition [11]: tde
inhibition (HUVEC [12]): inactive
Activity (Mus musculus [13]): Active
Activity (Mus musculus [14]): Active
Activity (HUVEC [15]): Active
